ChEMBL document CHEMBL1124160, “Synthetic aci-reductones: 3,4-dihydroxy-2H-1-benzopyran-2-ones and their cis- and trans-4a,5,6,7,8,8a-hexahydro diastereomers. Antiaggregatory, antilipidemic, and redox properties compared to those of the 4-substituted 2-hydroxytetronic acids” (J Med Chem, 1988)

Columns and labels:
Assay type in all cases: functional, organism-based; call rule not given here
Homo sapiens [1] = species on record: Homo sapiens; experiment: Inhibition of adenosine diphosphate (ADP) induced human platelet aggregation
Method in brief: (§1)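 Human platelet-rich plasma from drug-free volunteers (no medication ≥10 days). Compounds prepared fresh in N2-deoxygenated 10 mM sodium phosphate/0.9% NaCl pH 7.4 (one in DMSO, final 0.14%), added 1 min before inducer: ADP 1–5 μM, AA 0.2–1 mM or U46619 0.3–0.5 μM. Turbidometric aggregometry; IC50 from light-transmittance amplitude at 6 min (ADP, secondary wave) or 4 min (AA, U46619); mean ± SEM over donors.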

Homo sapiens [2] = species on record: Homo sapiens; experiment: Inhibition of adenosine diphosphate (ADP) induced serotonin secretion
Method in brief: (§2)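 Platelets in human platelet-rich plasma prelabeled with [14C]serotonin; dense-granule secretion read as released radioactivity. Compounds in deoxygenated 10 mM sodium phosphate/0.9% NaCl pH 7.4, given 1 min before ADP (1–5 μM), AA (0.2–1 mM) or U46619 (0.3–0.5 μM). Top drug levels 4000–5000 μM; mean ± SEM across donors.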

Homo sapiens [3] = species on record: Homo sapiens; experiment: Inhibition of arachidonic acid (AA) induced human platelet aggregation; method in brief: as §1
Homo sapiens [4] = species on record: Homo sapiens; experiment: Inhibition of arachidonic acid (AA) induced serotonin secretion; method in brief: as §2
Homo sapiens [5] = species on record: Homo sapiens; experiment: Inhibition of U-46,619 induced serotonin secretion; method in brief: as §2
Homo sapiens [6] = species on record: Homo sapiens; experiment: Inhibition of U-46,619 induced human platelet aggregation; method in brief: as §1
Homo sapiens [7] = species on record: Homo sapiens; experiment: Inhibition of U-46,619 induced serotonin secretion; c=No response; method in brief: as §2

Row | IC50 (Homo sapiens [1]) | IC50 (Homo sapiens [2]) | IC50 (Homo sapiens [3]) | IC50 (Homo sapiens [4]) | IC50 (Homo sapiens [5]) | IC50 (Homo sapiens [6]) | IC50 (Homo sapiens [7]) | SMILES
1 | > 3300 µM | > 3000 µM | > 4000 µM | > 4000 µM | > 4000 µM | > 4000 µM | – | O=C1C(O)=C(O)OC12CCCCC2
2 | 1090 µM | 1210 µM | > 4000 µM | > 4000 µM | > 4000 µM | > 4000 µM | – | O=C1C(O)=C(O)OC1c1ccc(Cl)cc1 (configuration not stated)
3 | 447 µM | 406 µM | > 4000 µM | > 4000 µM | > 4000 µM | > 4000 µM | – | O=C1C(O)=C(O)OC2CCCCC12 (configuration not stated)
4 | > 4000 µM | > 4000 µM | > 4000 µM | > 4000 µM | > 4000 µM | > 4000 µM | – | O=C1C(O)=C(O)OC12CCCC2
5 | 481 µM | 492 µM | > 4000 µM | > 4000 µM | – | 3090 µM | Not Active | O=C1C(O)=C(O)OC2CCCC[C@H]12 (some centres not stated)

Further lines, the compound ahead of its results:

Row | SMILES | IC50 (Homo sapiens [1]) | IC50 (Homo sapiens [2]) | IC50 (Homo sapiens [3]) | IC50 (Homo sapiens [4]) | IC50 (Homo sapiens [5]) | IC50 (Homo sapiens [6]) | IC50 (Homo sapiens [7])
6 | CC(=O)Oc1ccccc1C(=O)O [ASPIRIN] | 59 µM | 50 µM | 89 µM | 95 µM | – | – | –
7 | COc1ccc2c(c1)c(CC(=O)O)c(C)n2C(=O)c1ccc(Cl)cc1 [INDOMETHACIN] | 0.8 µM | 0.7 µM | 1 µM | 1 µM | – | – | –
8 | CC(C)(Oc1ccc(Cl)cc1)C(=O)O [CLOFIBRIC ACID] | – | – | > 3200 µM | > 3500 µM | 3080 µM | > 4000 µM | –
9 | CC(C)(C)c1cc2oc(O)c(O)c(=O)c2cc1O | 1640 µM | 2180 µM | > 4000 µM | > 4000 µM | > 4000 µM | > 4000 µM | –
10 | O=c1c(O)c(O)oc2ccc(-c3ccccc3)cc12 | 522 µM | 450 µM | 253 µM | 407 µM | 345 µM | 422 µM | –
11 | O=c1c(O)c(O)oc2cc3c(cc12)OCO3 | 426 µM | 389 µM | 3980 µM | 1550 µM | 744 µM | 1110 µM | –
12 | O=c1c(O)c(O)oc2ccccc12 | 531 µM | 472 µM | 561 µM | 925 µM | 3980 µM | 3410 µM | –
13 | O=c1c(O)c(O)oc2ccc(O)cc12 | 1420 µM | 1520 µM | 3510 µM | 3410 µM | > 4000 µM | > 4000 µM | –
14 | O=c1c(O)c(O)oc2ccc(Cl)cc12 | 498 µM | 513 µM | 780 µM | 1130 µM | – | 1400 µM | –
